Source: ChEMBL document CHEMBL2176986, “Selective and potent urea inhibitors of cryptosporidium parvum inosine 5'-monophosphate dehydrogenase” (J Med Chem, 2012)
pEC50, pIC50: −log10 of the molar value.

Key:
[1] = target: Inosine-5'-monophosphate dehydrogenase 2 (Homo sapiens, UniProt P12268); assay: Inhibition of human IMPDH 2
[2] = target: T1, Inosine-5'-monophosphate dehydrogenase (Cryptosporidium parvum, UniProt Q8T6T2); assay: Inhibition of Cryptosporidium parvum recombinant IMPDH expressed in Escherichia coli assessed as production of NADH incubated for 5 mins by fluorescence based assay
T1 sequence (Q8T6T2 whole entry): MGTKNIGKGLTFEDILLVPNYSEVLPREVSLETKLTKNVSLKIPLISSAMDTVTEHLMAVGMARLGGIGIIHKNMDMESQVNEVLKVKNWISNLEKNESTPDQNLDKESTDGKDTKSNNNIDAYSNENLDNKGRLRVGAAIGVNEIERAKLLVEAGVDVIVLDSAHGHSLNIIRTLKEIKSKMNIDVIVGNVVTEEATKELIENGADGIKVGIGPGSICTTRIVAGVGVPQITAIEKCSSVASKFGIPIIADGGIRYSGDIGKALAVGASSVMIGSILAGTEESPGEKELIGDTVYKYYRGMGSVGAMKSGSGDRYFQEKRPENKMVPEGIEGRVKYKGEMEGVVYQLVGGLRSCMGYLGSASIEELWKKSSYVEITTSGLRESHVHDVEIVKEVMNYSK
How it was run: (§1)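 Recombinant CpIMPDH purified from E. coli, 10 nM, preincubated with inhibitor 5 min at room temperature before substrates added. NADH formation followed by fluorescence. Line 3 also includes 0.05% fatty-acid-free BSA.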

[3] = target: T1, Inosine-5'-monophosphate dehydrogenase; assay: Inhibition of Cryptosporidium parvum recombinant IMPDH expressed in Escherichia coli assessed as production of NADH in presence of 0.05% fatty acid free BSA incubated for 5 mins by fluorescence based assay; how it was run: as §1
Toxoplasma gondii [4] = assay: Antiparasitic activity against Toxoplasma gondii expressing Cryptosporidium parvum IMPDH and co-expressing yellow fluorescent protein infected to human TERT immobilized human foreskin fibroblasts assessed as parasite growth inhibition for 6 to 7 days by fluorescence based assay; assay type: functional, organism-based
How it was run: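 Parasite lines carrying yellow fluorescent protein were grown on hTERT-immortalized human foreskin fibroblasts. One line depends on C. parvum IMPDH (Toxo/CpIMPDH). The other is wild-type strain RH, which has its own eukaryotic IMPDH. Fluorescence (Ex 485, Em 530) was read daily for 6-7 days. Growth inhibition was taken on a day within exponential growth.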

Liver = assay: Half life in mouse liver microsomes; assay type: ADME, Microsome
Plasma = assay: Half life in mouse plasma; assay type: ADME, cell-free
Toxoplasma gondii [5] = assay: Toxicity against wild type Toxoplasma gondii expressing yellow fluorescent protein infected in human TERT immobilized human foreskin fibroblasts assessed as parasite growth inhibition for 6 to 7 days by fluorescence based assay; assay type: organism-based
How it was run: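 Parasite lines carrying yellow fluorescent protein were grown on hTERT-immortalized human foreskin fibroblasts. One line depends on C. parvum IMPDH (Toxo/CpIMPDH). The other is wild-type strain RH, which has its own eukaryotic IMPDH. Growth inhibition was taken on a day within exponential growth.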

Toxoplasma gondii [6] = assay: Selectivity ratio of EC50 of wild type Toxoplasma gondii to EC50 of Toxoplasma gondii expressing Cryptosporidium parvum IMPDH
How it was run: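 Selectivity is the EC50 against wild-type RH T. gondii divided by the EC50 against the CpIMPDH-dependent strain. Both were measured by daily YFP fluorescence of parasites on hTERT human foreskin fibroblasts over 6-7 days, with inhibition taken in exponential growth.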

| SMILES | pIC50 [1] | pIC50 [2] | pIC50 [3] | pEC50 (Toxoplasma gondii [4]) | t1/2 (Liver) [h] | t1/2 (Plasma) [h] | pEC50 (Toxoplasma gondii [5]) | Ratio EC50 (Toxoplasma gondii [6]) |
| --- | --- | --- | --- | --- | --- | --- | --- | --- |
| C=C(C)c1cccc(C(C)(C)NC(=O)Nc2ccc3[nH]c(=O)[nH]c3c2)c1 | < 5.30 | 6.47 | – | – | – | – | – | – |
| C=C(C)c1cccc(C(C)(C)NC(=O)Nc2ccc(OC)cc2)c1 | ≤ 5.30 | 8.05 | 7.68 | – | – | – | – | – |
| C/C(=N\O)c1cccc(C(C)(C)NC(=O)Nc2ccc(Cl)c([N+](=O)[O-])c2)c1 | – | 9.18 | 8.70 | 8.22 | 0.183 | – | – | – |
| C/C(=N\O)c1cccc(C(C)(C)NC(=O)Nc2ccc(Cl)c(C(N)=O)c2)c1 | – | – | 8.22 | 5.72 | 3.17 | > 2 | < 4.60 | >12 |
| C/C(=N\O)c1cccc(C(C)(C)NC(=O)Nc2ccc3ccccc3c2)c1 | – | 9.00 | 8.64 | 7.10 | – | – | 5.30 | 63 |
| C/C(=N\O)c1cccc(C(C)(C)NC(=O)Nc2ccc3cccnc3c2)c1 | – | 9.05 | 8.92 | 7.24 | 0.75 | > 2 | 4.85 | 230 |
| CO/N=C(\C)c1cccc(C(C)(C)NC(=O)Nc2ccc(Cl)c(C(F)(F)F)c2)c1 | – | 8.30 | 7.74 | 7.80 | 0.55 | – | 5.85 | 86 |
| CO/N=C(\C)c1cccc(C(C)(C)NC(=O)Nc2ccc(Cl)c(C(N)=O)c2)c1 | – | 8.30 | 8.30 | 6.70 | – | – | < 4.60 | >120 |
| CO/N=C(\C)c1cccc(C(C)(C)NC(=O)Nc2ccc3ccccc3c2)c1 | – | 8.80 | 7.89 | 7.89 | – | – | – | – |
| C/C(=N\OCCN)c1cccc(C(C)(C)NC(=O)Nc2ccc(Cl)c([N+](=O)[O-])c2)c1 | – | 7.70 | 7.62 | 6.29 | 2.02 | – | 5.00 | 20 |
| C=C(C)c1cccc(C(C)(C)NC(=O)Nc2cccc3ccccc23)c1 | ≤ 5.30 | < 5.30 | – | – | – | – | – | – |
| C=C(C)c1cccc(C(C)(C)NC(=O)Nc2ccc3ncccc3c2)c1 | ≤ 5.30 | 8.74 | 8.40 | 7.70 | – | – | 5.12 | – |
| C=C(C)c1cccc(C(C)(C)NC(=O)Nc2ccc3cccnc3c2)c1 | ≤ 5.30 | 9.10 | 8.22 | > 6.70 | 0.0983 | > 2 | 5.52 | >15 |
| C=C(C)c1cccc(C(C)(C)NC(=O)Nc2cnc3ccccc3c2)c1 | ≤ 5.30 | 7.15 | 6.51 | 5.96 | – | – | 5.70 | 2.3 |
| C=C(C)c1cccc(C(C)(C)NC(=O)Nc2ccc3ccccc3n2)c1 | ≤ 5.30 | 6.60 | 5.96 | 5.47 | – | – | 5.52 | 0.9 |
| CC(C)(NC(=O)Nc1ccc2[nH]c(=O)[nH]c2c1)c1ccccc1 | – | < 5.30 | – | – | – | – | – | – |
| CC(C)c1cccc(C(C)(C)NC(=O)Nc2ccc3ccccc3c2)c1 | – | < 5.30 | – | – | – | – | – | – |
| CC(O)c1cccc(C(C)(C)NC(=O)Nc2ccc(Cl)cc2)c1 (stereo not given) | – | 7.10 | 6.92 | 6.05 | – | – | 4.72 | – |
| CC(C)(NC(=O)Nc1ccc(Cl)c(C(N)=O)c1)c1cccc(-c2ccccc2)c1 | – | 8.40 | 7.85 | 6.68 | – | – | 5.22 | – |
| CC(C)(NC(=O)Nc1ccc(Cl)cc1)c1ccc(-c2ccccc2)cc1 | – | < 5.30 | – | – | – | – | – | – |
| CC(=O)c1cccc(C(C)(C)NC(=O)Nc2ccc(Cl)cc2)c1 | – | 7.41 | 7.19 | – | – | – | – | – |
| CC(=O)c1cccc(C(C)(C)NC(=O)Nc2ccc(Cl)c(C(F)(F)F)c2)c1 | – | 8.05 | 7.70 | 6.70 | – | – | 5.49 | 16 |
| CC(=O)c1cccc(C(C)(C)NC(=O)Nc2ccc(Cl)c(C(N)=O)c2)c1 | – | 7.27 | 7.28 | 6.42 | > 11.7 | > 2 | < 4.60 | >66 |

| SMILES | pIC50 [1] | pIC50 [2] | pIC50 [3] | pEC50 (Toxoplasma gondii [4]) | t1/2 (Liver) [h] | t1/2 (Plasma) [h] | pEC50 (Toxoplasma gondii [5]) | Ratio EC50 (Toxoplasma gondii [6]) |
| --- | --- | --- | --- | --- | --- | --- | --- | --- |
| CC(=O)c1cccc(C(C)NC(=O)Nc2ccc(Cl)cc2)c1 (stereo not given) | – | 7.15 | 6.96 | 5.64 | – | – | 5.10 | – |
| CC(=O)c1cccc(CNC(=O)Nc2ccc(Cl)cc2)c1 | – | 5.30 | – | 4.96 | – | – | 5.15 | 0.6 |
| NC(=O)c1cc(NC(=O)NC2(c3cccc(-c4ccccc4)c3)CC2)ccc1Cl | – | 7.40 | 7.05 | 6.22 | – | – | 5.05 | 15 |
| C=C(C)c1cccc(C(C)(C)NC(=O)N(C)c2ccc(Cl)cc2)c1 | – | 6.05 | 5.30 | – | – | – | – | – |
| CC(=O)c1cccc(C(C)(C)NC(=O)Oc2ccc(Cl)cc2)c1 | – | < 5.30 | – | – | – | – | – | – |
| CC(=O)c1cccc(C(C)(C)NC(=O)Cc2ccc(Cl)cc2)c1 | – | < 5.30 | – | – | – | – | – | – |
| CC(=O)c1cccc(C(C)(C)OC(=O)Nc2ccc(Cl)cc2)c1 | – | 7.05 | 6.92 | – | – | – | – | – |
| C/C(=N\O)c1cccc(C(C)(C)NC(=O)Nc2ccc(Cl)c(C(F)(F)F)c2)c1 | – | 9.00 | 8.40 | 8.00 | 1.47 | – | – | – |
| C=C(C)c1cccc(C(C)(C)NC(=O)Nc2ccccc2)c1 | ≤ 5.30 | 6.60 | 6.39 | 6.11 | – | – | 5.22 | 8 |
| C=C(C)c1cccc(C(C)(C)NC(=O)Nc2ccc(Cl)cc2)c1 | ≤ 5.30 | 7.70 | 7.43 | 6.74 | – | – | < 4.60 | >140 |
| C=C(C)c1cccc(C(C)(C)NC(=O)Nc2ccc(Br)cc2)c1 | ≤ 5.30 | 8.00 | 7.70 | 6.70 | – | – | < 4.60 | >120 |
| C=C(C)c1cccc(C(C)(C)NC(=O)Nc2cccc(Cl)c2)c1 | ≤ 5.30 | 7.15 | 6.48 | 6.42 | – | – | 6.40 | 1 |
| C=C(C)c1cccc(C(C)(C)NC(=O)Nc2ccccc2Cl)c1 | ≤ 5.30 | < 5.30 | – | – | – | – | – | – |
| C=C(C)c1cccc(C(C)(C)NC(=O)Nc2ccc(C(C)(C)C)cc2)c1 | ≤ 5.30 | < 5.30 | – | 5.14 | – | – | 4.70 | 3 |
| C=C(C)c1cccc(C(C)(C)NC(=O)Nc2ccc(Cl)c(Cl)c2)c1 | ≤ 5.30 | 8.22 | 7.30 | 6.66 | – | – | 5.40 | 20 |
| C=C(C)c1cccc(C(C)(C)NC(=O)Nc2ccc(Cl)c(C(F)(F)F)c2)c1 | ≤ 5.30 | 8.40 | 7.70 | – | – | – | – | – |
| C=C(C)c1cccc(C(C)(C)NC(=O)Nc2ccc(Cl)c(OC)c2)c1 | ≤ 5.30 | 8.89 | 8.30 | 7.74 | – | – | 5.64 | 127 |
| C=C(C)c1cccc(C(C)(C)NC(=O)Nc2ccc(Cl)c(C(N)=O)c2)c1 | ≤ 5.30 | 8.64 | 8.52 | 6.64 | 0.417 | > 2 | 4.82 | 65 |
| C=C(C)c1cccc(C(C)(C)NC(=O)Nc2ccc(Cl)c(C(=O)NC)c2)c1 | ≤ 5.30 | 8.15 | 7.85 | 6.74 | – | – | 4.72 | 100 |
| C=C(C)c1cccc(C(C)(C)NC(=O)Nc2ccc(Cl)c(C(=O)N(C)C)c2)c1 | ≤ 5.30 | 8.10 | 7.93 | 7.05 | – | – | 5.05 | 100 |
| C=C(C)c1cccc(C(C)(C)NC(=O)Nc2ccc3c(c2)OCCO3)c1 | ≤ 5.30 | 8.14 | 6.96 | 6.70 | – | – | 5.10 | 50 |
| C=C(C)c1cccc(C(C)(C)NC(=O)Nc2ccc3ccccc3c2)c1 | ≤ 5.30 | 8.68 | 7.40 | 6.70 | – | – | < 4.60 | >120 |
